Measurements as given in ChEMBL document CHEMBL3525985, “Regiospecificity and stereospecificity of human UDP-glucuronosyltransferases in the glucuronidation of estriol, 16-epiestriol, 17-epiestriol, and 13-epiestradiol” (Drug Metab Dispos, 2013).

Legend:
Format in all cases: ADME
[1] = target: T1, UDP-glucuronosyltransferase 1A1 (Homo sapiens, UniProt P22309); assay: Drug metabolism assessed as recombinant human C-terminal His-tagged UGT1A1-mediated 16-epiestriol-3-glucuronide formation after 15 to 60 mins by Michaelis-Menten equation analysis in presence of UDPGA; conditions: recombinant enzyme
T1 sequence (P22309 whole entry): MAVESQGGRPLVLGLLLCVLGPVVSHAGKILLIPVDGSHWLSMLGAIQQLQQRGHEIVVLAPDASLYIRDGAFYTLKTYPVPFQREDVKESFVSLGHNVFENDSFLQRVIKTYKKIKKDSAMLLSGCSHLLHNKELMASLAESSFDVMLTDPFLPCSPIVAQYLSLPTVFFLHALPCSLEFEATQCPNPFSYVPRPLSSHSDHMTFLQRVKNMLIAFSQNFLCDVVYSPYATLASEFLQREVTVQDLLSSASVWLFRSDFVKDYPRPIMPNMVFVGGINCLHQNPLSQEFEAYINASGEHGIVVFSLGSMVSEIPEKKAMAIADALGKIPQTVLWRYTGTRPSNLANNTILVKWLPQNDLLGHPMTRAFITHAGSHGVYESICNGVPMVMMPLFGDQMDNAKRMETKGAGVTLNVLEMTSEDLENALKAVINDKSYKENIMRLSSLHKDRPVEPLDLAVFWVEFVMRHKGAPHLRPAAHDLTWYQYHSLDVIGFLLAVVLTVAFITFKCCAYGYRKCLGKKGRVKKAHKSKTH

[2] = target: T2, UDP-glucuronosyltransferase 1A4 (Homo sapiens, UniProt P22310); assay: Drug metabolism assessed as recombinant human C-terminal His-tagged UGT1A4-mediated 16-epiestriol-16-glucuronide formation at 200 uM after 15 to 60 mins by HPLC analysis in presence of UDPGA; conditions: recombinant enzyme
T2 sequence (P22310 whole entry): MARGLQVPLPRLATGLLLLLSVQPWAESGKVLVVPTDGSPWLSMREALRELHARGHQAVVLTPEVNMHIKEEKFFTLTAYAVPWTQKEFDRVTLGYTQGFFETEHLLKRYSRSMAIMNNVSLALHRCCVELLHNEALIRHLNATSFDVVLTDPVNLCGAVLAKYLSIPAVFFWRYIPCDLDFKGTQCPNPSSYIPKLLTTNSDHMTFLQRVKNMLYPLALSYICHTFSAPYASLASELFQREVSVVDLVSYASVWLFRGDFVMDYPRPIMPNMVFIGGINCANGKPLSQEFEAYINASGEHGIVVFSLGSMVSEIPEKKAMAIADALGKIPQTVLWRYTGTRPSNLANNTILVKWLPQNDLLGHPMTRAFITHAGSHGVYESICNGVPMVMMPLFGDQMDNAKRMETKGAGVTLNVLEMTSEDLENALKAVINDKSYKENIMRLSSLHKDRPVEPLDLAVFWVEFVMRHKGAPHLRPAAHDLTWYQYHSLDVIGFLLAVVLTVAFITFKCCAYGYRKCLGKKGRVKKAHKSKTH
Summary of the method: (§1)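 Screening at a single substrate concentration of 200 μM, in triplicate. The reaction used 5 or 50 µg of UGT-enriched insect cell membranes in 50 mM phosphate pH 7.4 with 10 mM MgCl₂ and 5 mM UDPGA, 10% final DMSO. Incubation was 15–60 min at 37°C. Perchloric acid stopped the reaction and supernatants were analysed by HPLC. Controls lacked UDPGA. Rates were normalized to relative UGT expression level.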

[3] = target: T3, UDP-glucuronosyltransferase 2B15 (Homo sapiens, UniProt P54855); assay: Drug metabolism assessed as recombinant human C-terminal His-tagged UGT2B15-mediated 13-epiestradiol-3-glucuronide/13-epiestradiol-17-glucuronide formation at 200 uM after 15 to 60 mins by HPLC analysis in presence of UDPGA; conditions: recombinant enzyme, in the assay text read “UGT2B15-mediated” for “C-terminal His-tagged UGT2B15-mediated”
T3 sequence (P54855 whole entry): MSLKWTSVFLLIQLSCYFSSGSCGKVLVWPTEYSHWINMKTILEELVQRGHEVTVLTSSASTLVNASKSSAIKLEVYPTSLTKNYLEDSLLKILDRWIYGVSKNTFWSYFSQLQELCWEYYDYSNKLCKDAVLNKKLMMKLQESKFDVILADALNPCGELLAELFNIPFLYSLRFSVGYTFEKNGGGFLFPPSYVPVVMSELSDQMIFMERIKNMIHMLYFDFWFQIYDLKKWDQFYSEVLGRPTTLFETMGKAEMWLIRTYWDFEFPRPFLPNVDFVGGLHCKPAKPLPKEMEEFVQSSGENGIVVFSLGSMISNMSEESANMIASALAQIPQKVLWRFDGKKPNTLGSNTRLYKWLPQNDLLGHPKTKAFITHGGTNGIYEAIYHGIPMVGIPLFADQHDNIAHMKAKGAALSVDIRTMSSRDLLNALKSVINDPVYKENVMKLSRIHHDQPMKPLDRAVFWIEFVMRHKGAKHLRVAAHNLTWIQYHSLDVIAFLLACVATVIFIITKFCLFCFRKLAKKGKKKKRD
Summary of the method: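 UGT2B15 was a commercial enzyme without a His-tag, so rates were not normalized to expression. Screening used 200 μM substrate in triplicate, with membranes in 50 mM phosphate pH 7.4, 10 mM MgCl₂, 5 mM UDPGA and 10% DMSO. Incubation was 15–60 min at 37°C. The reaction was stopped with perchloric acid and analysed by HPLC. Controls lacked UDPGA.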

[4] = target: T4, UDP-glucuronosyltransferase 2A1 (Homo sapiens, UniProt P0DTE4); assay: Drug metabolism assessed as recombinant human C-terminal His-tagged UGT2A1-mediated 13-epiestradiol-3-glucuronide/13-epiestradiol-17-glucuronide formation at 200 uM after 15 to 60 mins by HPLC analysis in presence of UDPGA; conditions: recombinant enzyme; summary of the method: as §1
T4 sequence (P0DTE4 whole entry): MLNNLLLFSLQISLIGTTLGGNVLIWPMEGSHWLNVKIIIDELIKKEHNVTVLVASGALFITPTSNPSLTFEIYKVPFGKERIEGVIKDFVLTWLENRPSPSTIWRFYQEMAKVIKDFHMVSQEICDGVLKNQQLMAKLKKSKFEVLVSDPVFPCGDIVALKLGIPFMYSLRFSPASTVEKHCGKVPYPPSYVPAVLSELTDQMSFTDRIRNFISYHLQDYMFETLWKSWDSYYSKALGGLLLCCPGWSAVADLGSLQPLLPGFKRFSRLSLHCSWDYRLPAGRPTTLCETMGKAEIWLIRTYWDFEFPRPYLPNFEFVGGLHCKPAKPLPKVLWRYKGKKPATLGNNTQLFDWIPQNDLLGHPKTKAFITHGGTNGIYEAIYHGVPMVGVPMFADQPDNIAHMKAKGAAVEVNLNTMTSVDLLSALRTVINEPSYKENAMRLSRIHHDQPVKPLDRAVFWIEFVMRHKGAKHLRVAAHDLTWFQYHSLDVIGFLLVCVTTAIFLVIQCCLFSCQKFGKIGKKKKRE

[5] = target: T4, UDP-glucuronosyltransferase 2A1; assay: Drug metabolism assessed as recombinant human C-terminal His-tagged UGT2A1-mediated estriol-16-glucuronide formation after 15 to 60 mins by Michaelis-Menten equation analysis in presence of UDPGA; conditions: recombinant enzyme
[6] = target: T3, UDP-glucuronosyltransferase 2B15; assay: Drug metabolism assessed as recombinant human C-terminal […]-mediated 17-epiestriol-3-glucuronide formation at 200 uM after 15 to 60 mins by HPLC analysis in presence of UDPGA; conditions: recombinant enzyme

## C[C@]12CC[C@@H]3c4ccc(O)cc4CC[C@H]3[C@@H]1C[C@H](O)[C@@H]2O [EPIESTRIOL]
[1]
  Drug metabolism: 0.5 pmol/min/mg
[2]
  Drug metabolism: metabolite_not_detected

## C[C@@]12CC[C@@H]3c4ccc(O)cc4CC[C@H]3[C@@H]1CC[C@@H]2O
[3]
  Drug metabolism: metabolite_detected
[4]
  Drug metabolism: metabolite_detected

## C[C@]12CC[C@@H]3c4ccc(O)cc4CC[C@H]3[C@@H]1C[C@@H](O)[C@@H]2O [ESTRIOL]
[5]
  Drug metabolism: 4 pmol/min/mg

## C[C@]12CC[C@@H]3c4ccc(O)cc4CC[C@H]3[C@@H]1C[C@@H](O)[C@H]2O
[6]
  Drug metabolism: metabolite_detected
